This note sets out measurements from ChEMBL document CHEMBL3351576, “Five new quassinoids and cytotoxic constituents from the roots of Eurycoma longifolia” (Bioorg Med Chem Lett, 2014).

Assay [1] concerns A549. Description: Cytotoxicity against human A549 cells assessed as cell viability at 1 uM by SRB assay. In kind it is functional. The conditions noted are these: read-out: Activity. The method, boiled down:
(§1)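 Modified sulforhodamine B (SRB) protein-stain assay. Each human cancer line was exposed to 1, 10 and 100 µM of each isolated root constituent. The read-out is relative cell viability (%), reported as mean ± error.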
For orientation: In SRB staining, fixed cells bind dye roughly in proportion to their protein.

Assay [2] has as its system A549. The experiment in a line: Cytotoxicity against human A549 cells assessed as cell viability at 10 uM by SRB assay. In kind it is functional. The settings on record: read-out: Activity. The method, boiled down:
as §1

Assay [3] concerns A549. The experiment in a line: Cytotoxicity against human A549 cells assessed as cell viability at 100 uM by SRB assay. In kind it is functional. The conditions noted are these: read-out: Activity. An outline of the steps: as §1
For assay [4], the system named is HeLa. The experiment in a line: Cytotoxicity against human HeLa cells assessed as cell viability at 1 uM by SRB assay. The assay is classed as functional. The conditions noted are these: read-out: Activity. An outline of the steps: as §1
In assay [5] the test system is HeLa. Description: Cytotoxicity against human HeLa cells assessed as cell viability at 10 uM by SRB assay. The assay is classed as functional. The conditions noted are these: read-out: Activity. An outline of the steps:
as §1

Assay [6] has as its system HeLa. Description: Cytotoxicity against human HeLa cells assessed as cell viability at 100 uM by SRB assay. The assay is classed as functional. The conditions noted are these: read-out: Activity. The method, boiled down:
as §1

Assay [7] deals with HeLa. Description: Cytotoxicity against human HeLa cells by SRB assay. In kind it is functional, cell-based.

pIC50: −log10 of the molar value.

As for `CC1=CC(=O)O[C@H]1[C@@]1(C)C[C@H]2OC(=O)[C@H](O)[C@@]3(O)[C@H](C)C(=O)C(O)=C1[C@@]23CO`, the viability at 1 µM with A549 [1] worked out at 101%; in the assay on HeLa [4], 102%. The viability at 10 µM with A549 [2] and with HeLa [5] was 104% each time. For the same molecule, the viability at 100 µM in the assay on A549 [3] amounted to 104%; in the assay with HeLa [6], 106%.
As for `CC1=CC(=O)[C@@H](O)[C@]2(C)[C@H]3[C@@H](O)[C@H](O)[C@H](C)[C@]4(O)[C@@H](O)C(=O)O[C@H](C[C@@]12O)[C@]34C`, the figures for the viability at 1 µM in the assay on A549 [1] and in the assay with HeLa [4] were 99.8% and 101%, respectively. The viability at 10 µM in the assay on A549 [2] worked out at 101%; in the assay with HeLa [5] it was 103%. In addition, the viability at 100 µM with A549 [3] is 99.3%; in the assay on HeLa [6], 100%.
As to `CC1=CC(=O)[C@@H](O)[C@]2(C)[C@H]3[C@]4(O)OC[C@@]35[C@@H](C[C@@H]12)OC(=O)[C@H](O)[C@@]5(O)[C@]1(CO1)[C@H]4O`, the viability at 1 µM in the assay with A549 [1] amounted to 96.2%; with HeLa [4], 101%. In addition, the viability at 10 µM in the assay with A549 [2] was determined as 102%; with HeLa [5], 101%. For the same molecule, the viability at 100 µM in the assay on A549 [3] is 99.1%; in the assay with HeLa [6] it was 61.7%.
`C=C1C[C@H](O)[C@@H](O)[C@]2(C)[C@H]3[C@@H](O)[C@H](O)[C@H](C)[C@@H]4C(=O)O[C@H]([C@H](O)[C@@H]12)[C@]34C`: the viability at 1 µM came out at 96.8% in the assay with A549 [1] and 99.7% with HeLa [4]. Also, the viability at 10 µM in the assay on A549 [2] and in the assay on HeLa [5] was 101% each time. Also, the values for the viability at 100 µM in the assay on A549 [3] and in the assay on HeLa [6] were 101% and 98.7%, respectively.
For the molecule `CC1=CC(=O)[C@@H](O)[C@]2(C)[C@H]3[C@]4(O)OC[C@@]35[C@@H](C[C@@H]12)OC(=O)[C@H](O)[C@@]5(O)[C@H](C)[C@H]4O` [PASAKBUMIN C], the figures for the viability at 1 µM in the assay on A549 [1] and in the assay on HeLa [4] were 99.2% and 99.8%, respectively. The viability at 10 µM was 101% with A549 [2] and 102% with HeLa [5]. Further, the viability at 100 µM in the assay with A549 [3] is 99.8%; in the assay on HeLa [6], 101%.
One may read the pIC50 as −log10 of the IC50, conventionally taken in molar units. A lower pIC50 goes with a high IC50. Consider `CC1=CC(=O)[C@@H](O)[C@]2(C)[C@H]3[C@@H](O)[C@H](O)[C@H](C)[C@]4(O)[C@@H](O)C(=O)O[C@H](C[C@@H]12)[C@]34C`, for which the viability at 1 µM in the assay on A549 [1] came out at 99.5%; in the assay on HeLa [4], 101%. The values for the viability at 10 µM in the assay with A549 [2] and in the assay with HeLa [5] were 86.4% and 71.6%, respectively. Moreover, the viability at 100 µM in the assay on A549 [3] was 43.3%; in the assay on HeLa [6], 21%. This molecule also showed a pIC50 with HeLa [7] of 4.32.
Take `CC1=CC(=O)[C@@H](O)[C@@]2(C)[C@H]1[C@@H](O)[C@H]1OC(=O)C3[C@@H](C)[C@H](O)[C@H](O)[C@H]2[C@]31C` (some centres not stated) [LONGILACTONE]: the viability at 1 µM worked out at 99.7% with A549 [1] and 101% in the assay on HeLa [4]. Further, the viability at 10 µM in the assay with A549 [2] turned out to be 99.8%; in the assay on HeLa [5], 102%. For the same molecule, the viability at 100 µM in the assay on A549 [3] worked out at 66.1%; with HeLa [6] it was 66.9%.
On to `C[C@H]1[C@H]2OC(=O)[C@@H]1[C@]1(C)C(=O)C=C3[C@@](C)(O)C[C@H](O)[C@@H](O)[C@]3(C)C1[C@H]2O` (some centres not stated), for which the viability at 1 µM in the assay with A549 [1] was 96.6%; in the assay on HeLa [4] it was 101%. Further, the viability at 10 µM in the assay with A549 [2] and in the assay on HeLa [5] was 102% each time. Moreover, the viability at 100 µM in the assay with A549 [3] amounted to 101%; in the assay on HeLa [6] it was 102%.
As to `COc1cccc2c1C(=O)c1c(O)c3c(c(O)c1C2=O)C[C@@](O)(C(=O)CO)C[C@@H]3O[C@H]1C[C@H](N)[C@@H](O)[C@H](C)O1` [EPIRUBICIN], the viability at 10 µM in the assay on A549 [2] was found to be 0.61%; in the assay on HeLa [5] it was 24.3%.
Consider `CC1=CC(=O)O[C@H]1[C@@]1(C)C[C@H]2OC(=O)[C@H](O)[C@@]3(O)[C@@H](C)[C@@H](O)[C@H](O)[C@H]1[C@@]23C`, for which the viability at 1 µM in the assay with A549 [1] is 102%; in the assay on HeLa [4], 104%. Besides, the viability at 10 µM in the assay with A549 [2] was determined as 102%; in the assay with HeLa [5], 104%. Further, the viability at 100 µM turned out to be 100% in the assay with A549 [3] and 103% with HeLa [6].
With `CC1=C2C[C@H]3OC(=O)[C@H](O)[C@@]4(O)[C@@H](C)[C@]5(O)C(=O)OC[C@]34C5[C@@]2(C)[C@H](O)[C@@H](O)C1` (some centres not stated), the viability at 1 µM came out at 103% with A549 [1] and 106% in the assay with HeLa [4]. The viability at 10 µM with A549 [2] was found to be 103%; with HeLa [5], 105%. The viability at 100 µM with A549 [3] and in the assay with HeLa [6] was 103% each time.
Take `CC1=CC(=O)O[C@H]1[C@@]1(C)C[C@H]2OC(=O)[C@H](O)[C@@]3(O)[C@@H](C)C(=O)C(O)=C1[C@@]23CO`: the viability at 1 µM in the assay on A549 [1] and with HeLa [4] was 102% in each case. Also, the results for the viability at 10 µM in the assay with A549 [2] and in the assay with HeLa [5] were 104% and 103%, respectively. In addition, the viability at 100 µM in the assay with A549 [3] came out at 103%; in the assay with HeLa [6], 106%.
For `C=C1[C@@H](O)[C@@]2(O)OC[C@]34[C@H]2[C@@]2(C)[C@H](O)C(=O)C=C(C)[C@@H]2C[C@H]3OC(=O)[C@H](O)[C@@]14O` [EURYCOMANONE], the viability at 1 µM worked out at 96.8% in the assay on A549 [1] and 101% in the assay on HeLa [4]. Besides, the values for the viability at 10 µM in the assay with A549 [2] and in the assay on HeLa [5] were 101% and 97.5%, respectively. Moreover, the viability at 100 µM in the assay on A549 [3] was 87.2%; in the assay on HeLa [6], 47%.
On to `C=C1C(=O)C(O)=C2[C@@](C)([C@@H]3OC(=O)C=C3C)C[C@H]3OC(=O)[C@H](O)[C@]1(O)[C@@]23CO`, for which the viability at 1 µM came out at 100% in the assay with A549 [1] and 102% in the assay on HeLa [4]. The viability at 10 µM stood at 102% with A549 [2] and 104% in the assay on HeLa [5]. The viability at 100 µM in the assay on A549 [3] is 100%; in the assay with HeLa [6], 101%.
In the case of `CC1=CC(=O)[C@@H](O)[C@@]2(C)[C@H]1CC(=O)[C@@]1(C)[C@H]3C(=O)O[C@H]([C@@H]3C)[C@H](O)[C@@H]12` [EURYCOMALACTONE], the viability at 1 µM worked out at 101% with A549 [1] and 105% in the assay on HeLa [4]. For the same molecule, the viability at 10 µM was determined as 71.5% with A549 [2] and 77.7% in the assay on HeLa [5]. The viability at 100 µM with A549 [3] was found to be 41.5%; with HeLa [6] it was 44.5%.
